Measured values taken from ChEMBL document CHEMBL1955801, “Synthesis, biological evaluation and molecular investigation of fluorinated peroxisome proliferator-activated receptors α/γ dual agonists” (Bioorg Med Chem, 2012).
Active and inactive are the calls of the source. The calls are words filed in the database; no cut-off is given here.

Experiments:
[1] = target: T1, Peroxisome proliferator-activated receptor alpha (Homo sapiens, UniProt Q07869); test: Agonist activity at GAL4-tagged human PPARalpha ligand binding domain expressed in HepG2 cells assessed as transactivation after 20 hrs by beta-galactosidase reporter gene assay; assay type: cell-based
T1 sequence (Q07869 whole entry): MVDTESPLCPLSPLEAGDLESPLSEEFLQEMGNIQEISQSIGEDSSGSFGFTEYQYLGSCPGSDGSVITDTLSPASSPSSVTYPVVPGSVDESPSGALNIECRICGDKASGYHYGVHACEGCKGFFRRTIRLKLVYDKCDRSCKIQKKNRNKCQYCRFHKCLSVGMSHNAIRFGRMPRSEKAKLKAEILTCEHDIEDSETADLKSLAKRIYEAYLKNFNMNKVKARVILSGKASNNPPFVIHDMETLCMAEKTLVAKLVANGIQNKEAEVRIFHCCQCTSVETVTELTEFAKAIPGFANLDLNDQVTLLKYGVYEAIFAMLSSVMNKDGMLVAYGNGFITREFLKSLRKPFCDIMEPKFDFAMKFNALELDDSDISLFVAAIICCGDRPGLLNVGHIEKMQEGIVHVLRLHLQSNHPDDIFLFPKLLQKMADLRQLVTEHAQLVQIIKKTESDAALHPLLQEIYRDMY
Method in brief: (§1)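 HepG2 cells were grown in MEM with 10% heat-inactivated FBS and penicillin/streptomycin at 37 °C in 5% CO2. They were seeded at 10^5 cells/well in triplicate and calcium-phosphate transfected 24 h later with GAL4-PPARα LBD (30 ng), pGAL5TKpGL3 luciferase reporter (100 ng) and pCMVβgal (250 ng). Ligands were applied for 20 h. Luciferase was read with β-galactosidase measured alongside. Experiments were repeated at least twice.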

[2] = target: T2, Peroxisome proliferator-activated receptor gamma (Homo sapiens, UniProt P37231); test: Agonist activity at GAL4-tagged human PPARgamma ligand binding domain expressed in HepG2 cells assessed as transactivation after 20 hrs by beta-galactosidase reporter gene assay; assay type: cell-based
T2 sequence (P37231 whole entry): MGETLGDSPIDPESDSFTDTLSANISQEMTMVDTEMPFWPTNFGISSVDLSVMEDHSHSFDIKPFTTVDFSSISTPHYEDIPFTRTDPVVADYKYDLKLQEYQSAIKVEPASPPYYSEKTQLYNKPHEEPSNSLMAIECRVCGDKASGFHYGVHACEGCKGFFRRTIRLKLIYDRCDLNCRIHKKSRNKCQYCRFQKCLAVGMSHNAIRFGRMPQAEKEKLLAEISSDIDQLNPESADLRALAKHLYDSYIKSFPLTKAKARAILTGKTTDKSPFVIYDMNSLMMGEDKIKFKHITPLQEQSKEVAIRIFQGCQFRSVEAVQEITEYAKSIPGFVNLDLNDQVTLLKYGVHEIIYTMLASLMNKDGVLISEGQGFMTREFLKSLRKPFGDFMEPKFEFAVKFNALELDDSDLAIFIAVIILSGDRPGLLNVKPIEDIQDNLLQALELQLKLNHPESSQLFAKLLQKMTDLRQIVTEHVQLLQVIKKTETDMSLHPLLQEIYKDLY

[3] = target: T3, Peroxisome proliferator-activated receptor alpha (Homo sapiens) (UniProt Q07869); test: Agonist activity at GAL4-tagged human PPARalpha ligand binding domain expressed in HepG2 cells assessed as transactivation after 20 hrs by beta-galactosidase reporter gene assay relative to Wy-14643; assay type: cell-based
T3 sequence (whole entry): T1 sequence (Q07869 whole entry)
Method in brief: as §1, with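 “alongside. Wy-14,643 was the reference.” for “alongside.”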

[4] = target: T4, Peroxisome proliferator-activated receptor gamma (Homo sapiens) (UniProt P37231); test: Agonist activity at GAL4-tagged human PPARgamma ligand binding domain expressed in HepG2 cells assessed as transactivation after 20 hrs by beta-galactosidase reporter gene assay relative to pioglitazone; assay type: cell-based
T4 sequence (whole entry): T2 sequence (P37231 whole entry)
Method in brief: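 HepG2 cells were cultured in MEM with 10% heat-inactivated FBS at 37 °C in 5% CO2 and seeded at 10^5 cells/well in triplicate. After 24 h they were calcium-phosphate transfected with GAL4-PPARγ LBD (30 ng), pGAL5TKpGL3 luciferase reporter (100 ng) and pCMVβgal (250 ng). Cells were treated with ligands for 20 h. Luciferase and β-galactosidase activities were measured in extracts. Pioglitazone was the reference. Experiments were run at least twice.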

[5] = target: T1, Peroxisome proliferator-activated receptor alpha; test: Agonist activity at GAL4-tagged human PPARalpha ligand binding domain expressed in HepG2 cells assessed as transactivation at 5 to 10 uM after 20 hrs by beta-galactosidase reporter gene assay; assay type: cell-based
[6] = target: T2, Peroxisome proliferator-activated receptor gamma; test: Agonist activity at GAL4-tagged human PPARgamma ligand binding domain expressed in HepG2 cells assessed as transactivation at 5 to 10 uM after 20 hrs by beta-galactosidase reporter gene assay; assay type: cell-based
[7] = target: T4, Peroxisome proliferator-activated receptor gamma (Homo sapiens); details: HepG2, 5 to 10 uM
[8] = target: T3, Peroxisome proliferator-activated receptor alpha (Homo sapiens); details: HepG2, 5 to 10 uM

| SMILES | EC50 [1] [µM] | EC50 [2] [µM] | Emax [3] [%] | Emax [4] [%] | EC50 [5] | EC50 [6] | Emax [7] | Emax [8] |
| --- | --- | --- | --- | --- | --- | --- | --- | --- |
| O=C(O)C(Cc1ccccc1)Oc1ccccc1C(F)(F)F (racemic) |  | 30 |  | 13 | Not Active |  |  |  |
| O=C(O)[C@H](Cc1ccccc1)Oc1ccc(F)cc1 | 24.8 | 35.2 | 55 | 58 |  |  |  |  |
| O=C(O)C(Oc1ccc(Cl)cc1F)c1ccc(Cl)cc1 (stereo not given) | 10.3 | 16.4 | 38 | 24 |  |  |  |  |
| Cc1cccc(Nc2cc(Cl)nc(SCC(=O)O)n2)c1C [PIRINIXIC ACID] |  |  |  |  |  | Not Active | inactive |  |
| O=C(O)[C@H](Cc1ccccc1)Oc1ccc(C(F)(F)F)cc1 |  |  | 81 | 59 |  |  |  |  |
| O=C(O)C(Oc1ccc(Cl)cc1F)c1ccccc1 (stereo not given) | 19 | 32 | 88 | 11 |  |  |  |  |
| CCc1ccc(CCOc2ccc(CC3SC(=O)NC3=O)cc2)nc1 (stereo not given) [PIOGLITAZONE] |  |  |  |  | Not Active |  |  | inactive |
| O=C(O)C(Cc1ccccc1)Oc1ccccc1F (racemic) | 22.3 | 19 | 36 | 26 |  |  |  |  |
| O=C(O)[C@H](Cc1ccccc1)Oc1cccc(C(F)(F)F)c1 | 9.8 | 15.9 | 71 | 44 |  |  |  |  |
| O=C(O)C(Cc1cccc(F)c1)Oc1ccccc1C(F)(F)F (racemic) |  | 11.6 |  | 20 | Not Active |  |  |  |
| O=C(O)C(Cc1ccccc1)Oc1ccc(Cl)c(F)c1 (stereo not given) | 6.5 | 14.1 | 51 | 40 |  |  |  |  |
| O=C(O)C(Cc1ccccc1)Oc1cccc(F)c1 (racemic) | 21 | 41 | 57 | 33 |  |  |  |  |

More lines, in order of falling EC50 [2], values ahead:

| EC50 [1] [µM] | EC50 [2] [µM] | Emax [3] [%] | Emax [4] [%] | EC50 [5] | EC50 [6] | Emax [7] | SMILES | Emax [8] |
| --- | --- | --- | --- | --- | --- | --- | --- | --- |
|  | 10 |  | 13 | Not Active |  |  | O=C(O)C(Oc1cccc(C(F)(F)F)c1)c1ccc(Cl)cc1 (stereo not given) | inactive |
| 4.9 | 9.6 | 90 | 77 |  |  |  | O=C(O)[C@H](Cc1ccccc1)Oc1ccc(Cl)cc1 |  |
| 2.5 | 5.8 | 59 | 21 |  |  |  | O=C(O)C(Cc1ccccc1)Oc1ccc(Cl)c(C(F)(F)F)c1 (stereo not given) |  |
| 5.4 | 5.2 | 66 | 57 |  |  |  | O=C(O)C(Cc1ccc(F)cc1)Oc1ccc(Cl)cc1 (racemic) |  |
| 6.6 | 4.9 | 66 | 59 |  |  |  | O=C(O)C(Cc1ccccc1F)Oc1ccc(Cl)cc1 (racemic) |  |
| 5.1 | 3.5 | 65 | 52 |  |  |  | O=C(O)C(Cc1cccc(F)c1)Oc1ccc(Cl)cc1 (racemic) |  |
| 2.2 | 2.5 | 101 | 84 |  |  |  | O=C(O)[C@H](Cc1ccccc1)Oc1ccc(Cl)cc1F |  |
| 4.5 | 2.4 | 101 | 83 |  |  |  | O=C(O)C(Cc1cccc(F)c1)Oc1ccc(Cl)cc1F (racemic) |  |
| 1.4 | 0.9 | 76 | 69 |  |  |  | O=C(O)C(Cc1ccc(Cl)cc1)Oc1ccc(Cl)cc1F (racemic) |  |
| 1 | 0.5 | 76 | 70 |  |  |  | O=C(O)[C@H](Cc1ccc(Cl)cc1)Oc1ccc(Cl)cc1F |  |
